Assay outcomes from PubChem BioAssay.
TAAR1 antag = human TAAR1 antagonism; 360,000 compounds, 1.5% hits; Q96RJ0; inhibition, % at 3 µM; CHO RD-HGA16 TAAR1, Fluo-8 calcium fluorescence, antagonist;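 active = inhibition above a per-plate cutoff, the mean inhibition of test compounds on that plate plus 3 SD, cut at about 49% in these data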
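Assay system: RD-HGA16 CHO cells with stable hTAAR1 and Gα16 / Reagent: EC80 β-phenethylamine stimulus / Doses: 3 µM, single point / Timing: dye loading 75 min at 37 °C, then 30 min room temperature / Measured by: Fluo-8 intracellular calcium dye fluorescence, real-time kinetic reads / Controls: vehicle wells and EC80 agonist wells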
OX1R antag-1 = blocks the human orexin 1 receptor; 330,000 compounds, 0.43% hits; O43613; inhibition, % at 5 µM; AID 434989; CHO/OX1R cells, Fluo-8 calcium fluorescence, orexin A;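 active = inhibition above its plate's threshold, mean inhibition of all tested compounds on the plate plus 3 SD, cut at about 37% in these data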
Target sequence (O43613 whole entry, looked up): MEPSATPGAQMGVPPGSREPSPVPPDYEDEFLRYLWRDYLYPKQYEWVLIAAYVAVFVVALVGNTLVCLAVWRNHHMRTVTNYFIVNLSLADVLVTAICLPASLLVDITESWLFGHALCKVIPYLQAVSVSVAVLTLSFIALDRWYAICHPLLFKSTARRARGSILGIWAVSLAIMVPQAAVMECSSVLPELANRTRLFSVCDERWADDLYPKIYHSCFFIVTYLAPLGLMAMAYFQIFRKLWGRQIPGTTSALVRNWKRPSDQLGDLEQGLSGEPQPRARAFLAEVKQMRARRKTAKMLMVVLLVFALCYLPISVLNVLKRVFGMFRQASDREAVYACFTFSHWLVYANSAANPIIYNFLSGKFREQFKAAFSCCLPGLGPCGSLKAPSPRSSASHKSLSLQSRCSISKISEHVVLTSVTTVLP
TAAR1 agonist = human TAAR1 agonism | Q96RJ0 | CHO RD-HGA16 TAAR1, Fluo-8 calcium fluorescence; vehicle wells 0%, saturating PEA agonist 100% | activation, % at 3 µM | 360,000 compounds, 0.99% hits;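 active = activation above the mean activation of all test compounds in the run plus 3 SD, cut at about 38% in these data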
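Repeats: no replicates (n 1) | Material: CHO-derived RD-HGA16 cells with stable Gα16 and human TAAR1 | Technique: Kinetic Fluo-8 calcium fluorescence | Schedule: 17-24 h seeding, 75 min 37 °C dye, 30 min RT | Evaluation: % activation from peak over basal fluorescence ratio, DMSO-to-PEA scaled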
OX1R antag-2 = antagonists of human orexin 1 receptor (OX1R). 330,000 compounds, 1.8% hits. OX1R-expressing cells, FRET antagonist read-out. inhibition, % at 6.6 µM; in the data active = inhibition mostly above about 38%, no sharp cut-off; inactive = mostly below about 40%
NTR1 ag = NTR1 (human) agonism; P30989; activation, % at 20 µM; NTR1-U2OS beta-arrestin-GFP spot imaging, agonist mode; 330,000 compounds, 0.17% hits;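 active = activation at or above 40% of the spot to cytoplasm intensity ratio, with at least 20 cells analyzed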
CHO parental Ca = counter-screen for OX1R antagonists: effect in parental CHO cells; parental CHO-K1, ATP-induced calcium, Fluo-8 fluorescence; inhibition, % at 5.6 µM; 330,000 compounds, 0.63% hits;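 active = inhibition above that plate's mean sample inhibition plus 3 SD, cut at about 26% in these data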
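material = parental CHO cells | also added = ATP as calcium-mobilizing challenge | dosing = single point at 5.6 µM | detection = intracellular calcium via Fluo-8 no-wash fluorescent dye | read-out = % inhibition | benchmarks = low control ATP plus DMSO, high control DMSO only | repeats = one well per compound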
OX1R HTRF confirm = OX1R (human) antagonism, HTRF confirmed; 1,800 compounds, 49% hits; OX1R-expressing cells, HTRF antagonist assay; inhibition, % at 6.6 µM; shares compounds with OX1R antag-2; in the data active = inhibition above about 55%;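 also: CHO cells expressing OX1R stimulated with orexin A at about EC80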
CHO-K1 HTRF = signal in parental CHO-K1 cells, OX1R antagonist counter-screen; shares compounds with OX1R antag-2; HTRF counterscreen; inhibition, % at 6.6 µM; 1,800 compounds, 48% hits; AID 493232; in the data active = inhibition above about 17%
Hits are given with their value; - = inactive; . = not tested or not shown; + = active, no number. The list is not random: actives were taken first. Their share in the collection is about 4%.

SMILES	TAAR1 antag	OX1R antag-1	TAAR1 agonist	OX1R antag-2	NTR1 ag	CHO parental Ca	OX1R HTRF confirm	CHO-K1 HTRF
Cc1ccc(S(=O)(=O)C[C@@H]2OC3CCCCC3N2S(=O)(=O)c2ccc(C)cc2)cc1 (stereo partly drawn)	-	.	-	.	.	.	.	.
CCOC(=O)N=Nc1c(O)n(C)c2ccccc12	-	-	-	-	-	-	.	.
N#Cc1c(SCC(=O)Nc2nncs2)sc2c(O)cc(=O)[nH]c12	-	-	-	-	-	-	.	.
COc1cc(/C=N/NC(=O)c2sc(N)c(C#N)c2C)cc(Br)c1O	-	-	-	82.0	-	-	-	-
Cc1cc2c(c(=O)o1)[C@@]1(C(=O)N(C)c3ccccc31)C1=C(CCCC1=O)O2	-	.	-	.	.	.	.	.
Nc1ccc2oc(-c3cccc4ccccc34)nc2c1	-	-	-	82.2	-	-	67.7	-
O=S(=O)(Nc1c(O)ccc2ccccc12)c1cccc2ccccc12	.	-	.	80.1	-	-	77.7	-
N/C(=N\OC(=O)c1cccc([N+](=O)[O-])c1)c1ccccn1	-	-	-	96.5	-	-	-	37.7
CCc1cccc(N(CC(=O)NC2CCCCC2)C(=O)c2csnn2)c1	-	-	-	-	-	-	.	.
Cc1cccn2c(=O)c3cc(C(=O)NC4CCCC4)c(=N)n(CCCN4CCOCC4)c3nc12	-	-	-	-	-	-	.	.
O=c1c[n+]([O-])c2ccccc2n1OCc1c(F)cccc1F	-	-	-	81.3	-	-	-	52.8
Cc1sc2ncn(CC(=O)NCCCC(=O)Nc3ccc(C(C)C)cc3)c(=O)c2c1C	-	-	-	-	-	-	.	.
Cc1ccnc(NC(=O)Nc2ccc3c(c2)N(C)C(=O)CS3)c1	-	-	-	-	-	-	.	.
O=C(Cc1ccccc1)NCC(=O)OCC(=O)c1ccc([N+](=O)[O-])cc1	-	-	-	85.7	-	-	-	41.9
O=C(NS(=O)(=O)N1CCOCC1)C1=C(N2CCCC2)COC1=O	-	-	-	-	-	-	.	.
COC(=O)c1ccc(NC(=O)CSc2nnc(C)n2CC2CCCO2)cc1 (stereo not drawn)	-	-	-	89.1	-	-	-	-
O=C(N/N=C/c1ccc(O)cc1)c1cc[n+](Cc2ccccc2)cc1	-	-	-	90.2	-	-	-	45.2
O=C(c1nc2nc(-c3ccccc3)cc(C(F)(F)F)n2n1)N1CCOCC1	-	-	-	77.3	-	-	-	26.7
COc1ccc(OC)c(NC(=O)CSCc2cnn(-c3ccccc3)c2-n2cccc2)c1	-	-	-	78.0	-	-	76.9	-
NS(=O)(=O)c1ccc(N/N=C/c2ccccc2C(=O)O)c([N+](=O)[O-])c1	-	-	-	161.3	-	-	-	73.8
COC(=O)c1ccccc1COn1c(=O)c[n+]([O-])c2ccccc21	-	-	-	84.7	-	-	-	29.4
CC(=O)N(C(C)=O)N1C(=O)c2cccc3c(N4CCOCC4)ccc(c23)C1=O	-	-	-	118.5	-	-	-	39.7
Cn1nc(-c2ccccn2)nc2c(=O)n(C)c(=O)nc1-2	-	-	-	+	-	-	91.1	97.5
CCN(C(=O)COC(=O)c1cc(S(=O)(=O)Nc2c(C)n(C)n(-c3ccccc3)c2=O)ccc1Cl)C1CCCCC1	-	-	-	80.4	-	-	85.6	-
N/C(=N/S(=O)(=O)c1ccccc1)c1cccc([N+](=O)[O-])c1	-	-	-	89.6	-	-	-	20.7
SMILES	TAAR1 antag	OX1R antag-1	TAAR1 agonist	OX1R antag-2	NTR1 ag	CHO parental Ca	OX1R HTRF confirm	CHO-K1 HTRF
COc1ccc(-c2csc(Nc3ncccc3C)n2)cc1OC	-	-	-	84.0	-	-	72.6	-
CCOC(=O)c1ccc(NC(=S)N2CCN(C(=O)C3CCCO3)CC2)cc1 (stereo not drawn)	-	-	-	-	-	-	.	.
Cn1c(=O)c2[nH]c(N=Nc3ccc(N)cc3N)nc2n(C)c1=O	-	-	-	-	-	-	.	.
CCCCCCCCN1C(=O)[C@@H](CC(=O)NCc2cccc3ccccc23)C[C@@]2(C(=O)OC)C1=C[C@H](C1CCCC1)O[C@@H]2C	-	.	-	.	.	.	.	.
Cc1ccc(S(=O)(=O)NCc2ccc3c(c2)OCO3)cc1	-	.	-	.	.	.	.	.
Cc1ccc(C)c(S(=O)(=O)N2CCCC2CNC(=O)C(=O)NC2CCCCCC2)c1 (stereo not drawn)	-	-	-	-	-	-	.	.
COc1cccc2c1C(=O)C=C(C)C2=O	-	-	-	124.1	-	-	71.7	92.2
Cc1cccc(NC(=O)CSc2nc3ccccc3c(=O)n2C)c1C	-	.	-	.	.	.	.	.
O=c1c[n+]([O-])c2ccccc2n1OCc1ccccn1	-	-	-	128.6	-	-	-	54.8
Cc1cc(C)cc(N(CC(=O)NCc2ccco2)C(=O)c2snc(C(N)=O)c2N)c1	-	-	-	-	-	-	.	.
Cc1ccc2nc3n(c(=O)c2c1)-c1cc(Cl)ccc1C(=O)NC3Cc1ccc(O)cc1 (stereo not drawn)	-	-	-	-	-	-	.	.
O=C(O)CCCC(=O)N1CC(=O)Nc2ccccc21	-	-	-	-	-	-	.	.
Cc1c(OCC(=O)NCC2CCC(C(=O)O)CC2)ccc2c(-c3ccccc3)cc(=O)oc12 (stereo not drawn)	-	-	-	-	-	-	.	.
O=C1NC(=S)N/C1=C/c1cccc([N+](=O)[O-])c1	-	-	-	93.5	-	-	-	39.6
CCC(C(=O)NCCCN1CC(C)CC(C)C1)n1ncn2c(cc3occc32)c1=O (stereo not drawn)	-	-	-	-	-	-	.	.
Cc1ccc(NC(=O)CSc2nnc3ccc(-c4cccnc4)nn23)cc1	-	-	-	-	-	-	.	.
O=c1c2ccccc2nc2c3ccccc3c(NCc3ccccn3)nn12	-	-	-	90.3	-	-	87.7	-
Cc1ccccc1N1CC(C(=O)Nc2nnc(SCCN3CCOCC3)s2)CC1=O (stereo not drawn)	-	-	-	-	-	-	.	.
C[C@@H]1COc2cccc(NC3CC3)c2S(=O)(=O)N1	-	.	-	.	.	.	.	.
COc1cc(/C=C/c2sc3ccccc3[n+]2CCCS(=O)(=O)[O-])ccc1O	-	-	-	86.2	-	-	58.9	99.1
O=[N+]([O-])c1ccc(C[n+]2ccc(Cc3ccccc3)cc2)cc1	-	-	-	111.5	-	-	72.5	48.1
O=C(O)c1ccccc1Nc1ccc([N+](=O)[O-])cc1	-	-	-	-	.	-	.	.
Cc1c(NS(=O)(=O)c2cccc(C(=O)NCc3ccc(Cl)cc3)c2)c(=O)n(-c2ccccc2)n1C	-	-	-	84.4	-	-	83.6	-
